Assay results as given in ChEMBL document CHEMBL1146666, “N-[1-Aryl-2-(1-imidazolo)ethyl]-guanidine derivatives as potent inhibitors of the bovine mitochondrial F1F0 ATP hydrolase” (Bioorg Med Chem Lett, 2004).

Key:
[1] = molecular target: T1, Mitochondrial complex V; ATP synthase (Bos taurus, UniProt P00829+P05630+P05631+P05632); test: Inhibitory activity against bovine mitochondrial F1F0 ATP hydrolase; type: protein-complex assay
[2] = molecular target: T1, Mitochondrial complex V; ATP synthase; test: Inhibitory activity against bovine mitochondrial F1F0-ATP synthase; type: protein-complex assay
Procedure, shortened: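 Synthase direction read as the rise in A340 in a hexokinase:glucose-6-phosphate dehydrogenase coupled assay.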

T1 sequence (P05632 whole entry): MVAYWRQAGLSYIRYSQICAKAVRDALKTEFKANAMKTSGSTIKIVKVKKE
T1 sequence (P00829 whole entry): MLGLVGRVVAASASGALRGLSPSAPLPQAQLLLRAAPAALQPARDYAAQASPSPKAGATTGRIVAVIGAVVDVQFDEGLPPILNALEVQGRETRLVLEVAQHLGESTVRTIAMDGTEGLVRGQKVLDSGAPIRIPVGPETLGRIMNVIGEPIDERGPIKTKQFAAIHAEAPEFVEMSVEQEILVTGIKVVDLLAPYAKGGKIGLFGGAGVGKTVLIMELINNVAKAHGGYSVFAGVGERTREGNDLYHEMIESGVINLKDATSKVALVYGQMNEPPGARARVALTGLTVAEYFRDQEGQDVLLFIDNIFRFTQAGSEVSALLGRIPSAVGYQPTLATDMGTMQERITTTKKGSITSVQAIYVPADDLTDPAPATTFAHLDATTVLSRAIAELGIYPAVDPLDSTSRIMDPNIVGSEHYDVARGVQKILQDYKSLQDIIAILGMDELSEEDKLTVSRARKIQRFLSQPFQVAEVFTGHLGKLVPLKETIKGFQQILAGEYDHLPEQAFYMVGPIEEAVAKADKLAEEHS
T1 sequence (P05631 whole entry): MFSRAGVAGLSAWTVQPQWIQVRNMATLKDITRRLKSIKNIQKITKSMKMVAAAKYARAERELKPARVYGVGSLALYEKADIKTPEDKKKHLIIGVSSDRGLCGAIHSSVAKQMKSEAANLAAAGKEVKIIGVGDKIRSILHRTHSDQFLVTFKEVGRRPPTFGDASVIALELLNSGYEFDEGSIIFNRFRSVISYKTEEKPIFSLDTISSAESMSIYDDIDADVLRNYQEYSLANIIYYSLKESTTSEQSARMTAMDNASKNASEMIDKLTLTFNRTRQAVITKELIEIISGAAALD
T1 sequence (P05630 whole entry): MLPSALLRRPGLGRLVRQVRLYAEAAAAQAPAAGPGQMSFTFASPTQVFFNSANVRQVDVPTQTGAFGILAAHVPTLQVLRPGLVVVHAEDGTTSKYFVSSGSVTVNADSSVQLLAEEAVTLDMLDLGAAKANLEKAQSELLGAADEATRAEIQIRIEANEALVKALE

Row | Structure (SMILES) | IC50 [1] | IC50 [2]
1 | N#Cc1cccc(C(=O)C(Nc2ccc(Cl)cc2)NC(Cn2ccnc2)c2ccc(Cl)cc2Cl)c1 (stereo in doubt; 19a) | 0.033 µM | –
2 | N#CN/C(=N\C(Cn1ccnc1)c1ccc(Cl)cc1Cl)Nc1ccc(Cl)cc1 (configuration not stated) | 8.8 µM | > 100 µM
3 | Cc1ccc(NC(=S)OC(Cn2ccnc2)c2ccc(Cl)cc2Cl)c(C)c1 (configuration not stated) | 0.23 µM | > 100 µM
4 | O=C(c1ccc(Cl)cc1)C(Nc1ccc(Cl)cc1)NC(Cn1ccnc1)c1ccc(Cl)cc1Cl (configuration not stated) | 0.082 µM | > 100 µM
5 | Cc1ccc(C(Cn2ccnc2)OC(=S)Nc2ccc(Cl)cc2)c(C)c1 (configuration not stated) | 31.4 µM | > 100 µM
6 | Cc1ccc(NC(=S)OC(Cn2ccnc2)c2ccc(Cl)cc2Cl)cc1 (configuration not stated) | 0.66 µM | > 100 µM
7 | N#CN/C(=N/c1cccc(Cl)c1)NC(Cn1ccnc1)c1ccc(Cl)cc1Cl (configuration not stated) | 9.17 µM | > 100 µM
8 | N#Cc1cccc(C(=O)C(Nc2ccc(Cl)cc2)NC(Cn2ccnc2)c2ccc(Cl)cc2Cl)c1 (stereo in doubt; form 1) | > 100 µM | > 100 µM
9 | N#Cc1ccc(C(=O)C(Nc2ccc(Cl)cc2)NC(Cn2ccnc2)c2ccc(Cl)cc2Cl)cc1 (configuration not stated) | 0.28 µM | > 100 µM
10 | S=C(Nc1ccccc1)OC(Cn1ccnc1)c1ccc(Cl)cc1Cl (configuration not stated) | 3.6 µM | > 100 µM
11 | S=C(Nc1ccc(Cl)cc1)OC(Cn1ccnc1)c1ccc(Cl)cc1Cl (configuration not stated) | 0.43 µM | > 100 µM
12 | S=C(Nc1ccc(Cl)cc1Cl)OC(Cn1ccnc1)c1ccc(Cl)cc1Cl (configuration not stated) | 0.03 µM | > 100 µM
13 | N#CN/C(=N\C(Cn1ccnc1)c1ccc(Cl)cc1Cl)Nc1cccc(Cl)c1Cl (configuration not stated) | 2.49 µM | > 100 µM
14 | N#CN/C(=N/c1ccc(Cl)cc1Cl)NC(Cn1ccnc1)c1ccc(Cl)cc1Cl (configuration not stated) | 0.6 µM | > 100 µM
15 | O=C(Nc1ccc(Cl)cc1Cl)OC(Cn1ccnc1)c1ccc(Cl)cc1Cl (configuration not stated) | 6.77 µM | > 100 µM
16 | CCC(=O)C(Nc1ccc(Cl)cc1)NC(Cn1ccnc1)c1ccc(Cl)cc1Cl (configuration not stated) | 2.27 µM | > 100 µM
17 | N#CN/C(=N\C(Cn1ccnc1)c1cc(C(F)(F)F)ccc1C(F)(F)F)Nc1ccc(Cl)cc1Cl (configuration not stated) | 0.71 µM | > 100 µM
18 | S=C(Nc1ccc(Cl)cc1Cl)NC(Cn1ccnc1)c1ccc(Cl)cc1Cl (configuration not stated) | 2.41 µM | > 100 µM
19 | N#CN=C(Nc1ccccc1Cl)NC(Cn1ccnc1)c1ccc(Cl)cc1Cl (configuration not stated) | 2.23 µM | > 100 µM
